From PubChem
An excerpt weighted towards active compounds, which were near 1.5% of everything screened.
Hsp70 activator: transcriptional activators of Hsp70. activation, % at 10 µM. AID 1203. HeLa Hsp70 promoter luciferase reporter, luminescence; scaled: vehicle 0, proteasome-inhibitor control 100%. hit rate 0.04% among 200,000;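 active = activation above the mean across all tested compounds plus 3 SD, cutoff set per campaign, cut at about 5.5% in these data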;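 also: 100% = MG132 at 30 µM as the positive control and 0% = DMSO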
p97 inhibitor: human p97 ATPase inhibition. AID 1481. recombinant p97 ATPase, Kinase-Glo ATP luminescence, 3 h. hit rate 0.42% among 220,000. P55072. inhibition, % at 8 µM; in the data active = inhibition above about 15%;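 also: 0% = DMSO vehicle and 100% = wells lacking enzyme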
PKD1 inh: blocks activity of human protein kinase D1. PKD1 kinase fluorescence polarization assay. hit rate 0.056% among 200,000. Q15139. inhibition, % (concentration not given with the values); in the data active = inhibition above about 50%
RBBP9 inhibitor: blocks human serine hydrolase RBBP9; inhibition, % at 7.94 µM; O75884; hit rate 0.2% among 220,000; recombinant RBBP9, FP-Rh probe fluorescence polarization;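 active = inhibition above the campaign mean of all tested compounds plus 3 SD, cut at about 14% in these data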;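 also: plate controls were DMSO wells with RBBP9 for no effect and wells lacking RBBP9 protein for full effect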
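Test system – recombinant human RBBP9 · Input – RBBP9 2.5 µM in dispensing solution, pre-mixing · Medium – Tris buffer pH 8.0, NaCl, Pluronic · Schedule – preincubation 30 min plus labeling 45 min at 25 °C · Measured by – fluorescence polarization · Measure – % inhibition · Controls – DMSO and no-protein wells · Replicates – one well per compound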
PP1 inh: PP1-alpha (human) inhibition in PP5 counter-screen | P62136 | purified PP1alpha, OMFP fluorescence | inhibition, % at 6.7 µM | hit rate 0.9% among 320,000 | AID 2235;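 active = inhibition above the mean inhibition of all tested compounds plus 3 SD, computed separately for each screening campaign, cut at about 15% in these data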
PP5 primary: PP5 (human) phosphatase inhibition | P53041 | purified PP5c, OMFP substrate fluorescence | inhibition, % at 6.7 µM | hit rate 0.18% among 320,000 | AID 1987;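 active = inhibition above the campaign's mean inhibition across all tested compounds plus 3 SD, cut at about 9.5% in these data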;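 also: 0% = DMSO only and 100% = 100 µM cantharidin control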
PP1 inh confirm: confirmation of human PP1 phosphatase inhibitors | hit rate 52% among 1,900 | inhibition, % at 6.7 µM | purified PP1alpha, OMFP substrate fluorescence | shares compounds with PP1 inh;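 active = mean PP1 inhibition above a set limit taken from the earlier primary screen, cut at about 15% in these data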
PP5 inh counter: PP5 phosphatase inhibition, counter-screen for PP1 inhibitors; shares compounds with PP1 inh; purified PP5c, OMFP fluorescence; inhibition, % at 6.7 µM; hit rate 4% among 1,900; AID 2360;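 active = mean PP5 inhibition over triplicate wells above about 9.5% taken from the earlier PP1 screen, limit read from the data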
* hit, by the source's call; . = no result given.

SMILES	Hsp70 activator	p97 inhibitor	PKD1 inh	RBBP9 inhibitor	PP1 inh	PP5 primary	PP1 inh confirm	PP5 inh counter
Cc1ccccc1OCCC(=O)OCC(=O)NC(=O)c1ccccc1	.	.	.	.	22*	2	-1	-5
COc1ccc(-c2nnc(NC(=O)c3ccc(S(=O)(=O)N4COCC4(C)C)cc3)o2)cc1	-1	9	-6	-7	30*	1	29*	-1
COC(=O)c1[nH]c(C)c(/C(O)=C2\C(=O)C(=O)N(CCN(C)C)C2c2ccccc2OC)c1C (stereo unspecified)	0	-5	-3	-12	-1	0	.	.
Cc1c(N=C2C=CC(=O)c3ccccc32)c(=O)n(-c2ccccc2)n1C	0	5	2	3	.	.	.	.
CC1(c2ccccc2)CC(C)(C)N2C(=O)C(=O)c3cccc1c32 (stereo unspecified)	0	-5	-5	-8	24*	0	18*	-2
Cc1ccc(CNC(=O)CS(=O)(=O)Cc2nc(-c3ccc(C)cc3)oc2C)cc1	.	.	.	.	-5	-3	.	.
COc1cccc(-c2cc3nc(-c4ccccc4)cc(=O)n3[nH]2)c1	.	.	.	.	21*	2	23*	1
COc1ccc(Nc2nc(N3CCCCC3)c3ccccc3n2)cc1	-1	7	-4	7	21*	3	3	3
Nc1nc(SCC(=O)Nc2ccc([N+](=O)[O-])cc2)[nH]c(=O)c1NC(=O)c1ccc(Br)cc1	.	.	.	.	19*	0	23*	-3
CC1=NOC(=O)/C1=C/c1ccc(-c2ccc(Cl)cc2)o1	0	3	0	-4	18*	2	49*	-2
O=C(c1ccco1)N1CCN(c2ncnc3c2nnn3Cc2ccccc2Cl)CC1	0	0	-6	1	41*	3	44*	-4
Cc1ccc(S(=O)(=O)N2[C@@H](c3cccc(Cl)c3)C(C(=O)O)=CC[C@H]2c2ccc(Cl)cc2)cc1	.	.	.	.	19*	2	10	2
Cc1ccc(C)c(N2CCN(C(=O)c3ccc4nc(-c5ccco5)c(-c5ccco5)nc4c3)CC2)c1	0	5	-11	1	19*	1	11	0
O=C(COc1ccc2c3c(c(=O)oc2c1)CCCC3)N1C[C@H]2C[C@@H](C1)c1cccc(=O)n1C2	.	.	.	.	30*	2	30*	-7
O=C1CC(N2C(=O)/C(=C/C=C/c3ccccc3)SC2=S)C(=O)N1c1ccccc1 (stereo unspecified)	0	4	-3	-9	24*	-7	8	-2
Cc1cc2nc(/N=C(\N)NC(=O)N3c4ccccc4Sc4ccccc43)nc(C)c2cc1C	0	4	-1	-6	-2	-1	.	.
Cc1c(Cl)cccc1NS(=O)(=O)c1ccc2c(c1)C1C=CCC1C(c1ccc(C(=O)O)cc1)N2 (stereo unspecified)	0	36*	0	5	25*	1	18*	1
CCOC(=O)c1ccc(NC(=O)Cn2nnc(-c3ccccc3F)n2)cc1	0	4	-6	-5	0	0	.	.
O=C(Nc1ccc(OCC(F)(F)C(F)F)c(C(F)(F)F)c1)c1ccccc1	0	2	-7	-16	7	9	.	.
N#Cc1ccc(C23CC4(C2)[C@H](CN(P(=O)(c2ccccc2)c2ccccc2)[C@@H]4c2ccccc2)C3c2ccc(Cl)nc2)cc1 (stereo partly specified)	.	.	.	.	18*	4	6	4
CC(=O)c1cccc(NC(=O)c2cc(-c3ccco3)nc3ccccc23)c1	.	.	.	.	2	0	.	.
CCN(CC)CCCn1c2c(c(SCC(=O)N3CCc4ccccc43)nc1=O)CCC2	.	.	.	.	-1	-3	.	.
CC(OC(=O)c1ccc(NC(=O)CC#N)cc1)C(=O)Nc1nc(-c2ccccc2)cs1 (stereo unspecified)	.	.	.	.	10	4	.	.
Oc1c(C(c2ccccc2Cl)N2CCCC2)ccc2cccnc12 (stereo unspecified)	0	9	-3	-4	21*	-1	11	0
Cc1cc(F)ccc1S(=O)(=O)NCC(c1ccc2c(c1)OCO2)N1CCOCC1 (stereo unspecified)	.	.	.	.	-5	-1	.	.
SMILES	Hsp70 activator	p97 inhibitor	PKD1 inh	RBBP9 inhibitor	PP1 inh	PP5 primary	PP1 inh confirm	PP5 inh counter
O=C(CSc1nc2ccccc2c(=O)n1Cc1ccccc1)Nc1ccc(Br)cc1C(=O)O	.	.	.	.	20*	3	15*	4
CC1CCc2c(sc(NC(=O)C(=O)NCc3ccco3)c2C#N)C1 (stereo unspecified)	0	12	-8	0	20*	2	21*	-3
Nc1c(C(=O)NCc2ccccc2)c2nc3ccccc3nc2n1CCCN1CCOCC1	0	-4	3	1	5	5	.	.
C/C(=N\OCC(=O)NC12CC3CC(CC(C3)C1)C2)c1cc2ccccc2o1	1	4	-5	0	0	6	.	.
O=C(Cc1n[nH]c(=O)c2ccccc12)Nc1cccc(S(=O)(=O)N2CCCCCC2)c1	.	.	.	.	3	5	.	.
Cc1ccc(S(=O)(=O)N2CCOCC2)cc1C(=O)Nc1ccncc1	.	.	.	.	1	-2	.	.
COc1ccc(Cn2c(SCc3cc(C)ccc3C)nc3cc(OC)c(OC)cc3c2=N)cc1	0	-4	5	-7	23*	5	6	3
CC(C)(C)C(=O)COC(=O)C1CC(=O)N(c2ccccc2)C1 (stereo unspecified)	0	-7	-3	-6	5	-1	.	.
Cc1cccc(-c2nnc(SCC(=O)NC3CC3)n2C)c1	.	.	.	.	-2	1	.	.
COc1ccc(Nc2nc(Nc3ccc(OC)cc3)nc(-n3[nH]c(=O)c(C)c3C)n2)cc1	0	5	-3	-3	23*	1	23*	-1
O=[N+]([O-])c1cc(/C=N/Nc2nc3ccccc3[nH]2)c(O)cc1O	0	4	13	-4	18*	1	31*	0
CCCCCCCC(=O)Nc1cc(C(=O)NCCC)ccc1N1CCC2(CC1)CC(c1cccc(Br)c1)=NO2	.	.	.	.	2	2	.	.
O=C(Cc1ccc(Cl)cc1)Nc1ccc(-c2cc3ccccc3oc2=O)c(Cl)c1	0	2	1	-20	23*	2	24*	3
COc1ccc(C(=O)Nc2nnc(CC(=O)N/N=C/c3ccc(O)cc3O)s2)cc1	.	.	.	.	15	1	.	.
CCCCCCCCCCOC(=O)Cn1c(COc2ccc(OC)cc2)[n+](C)c2ccccc21	.	.	.	.	35*	4	2	-1
Cc1[nH]n(-c2ccccc2)c(=O)c1/C=C1/C=c2ccccc2=N1	0	1	-6	0	.	.	.	.
CSc1nsc(SCc2ccc(F)cc2)n1	0	2	-2	-10	6	0	.	.
